According to ChEMBL document CHEMBL3297675, “Mahorones, highly brominated cyclopentenones from the red alga Asparagopsis taxiformis” (J Nat Prod, 2014):
In brackets after ≈: the same amount, converted by molar mass. Activity calls are given as the source filed them. No cut-off for these calls is given here.

Assays:
Aliivibrio fischeri = experiment: Toxicity in Vibrio fischeri NRRL B-11177 assessed as reduction in bioluminescence after 15 mins by microtox assay; assay type: organism-based; conditions: NRRL B-11177, 0.25 h
Procedure, shortened: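 Microtox assay with V. fischeri. Samples made up to 500 μg·mL−1 initial in artificial seawater containing 2% acetone, then tested at 45, 22.5, 11.25 and 5.625% of initial, in triplicate. Light loss read after 15 min exposure, γ = (I0/It) − 1. EC50 taken from log γ versus log concentration regression at γ = 1.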

HT-29 = experiment: Cytotoxicity against human HT-29 cells after 24 hrs by MTT assay; assay type: functional, cell-based
Procedure, shortened: (§1)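 MTT assay with cells seeded at 3 × 10^4 cells/well. Compound taken from 1 mM DMSO stock, diluted 1/200 into medium and left on cells 24 h at 37 °C, 5% CO2. MTT then added at 0.5 mg·mL−1 in phenol red-free MEM for 3 h. Formazan dissolved in DMSO and absorbance read at 570 nm.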

Aspergillus fumigatus [1] = experiment: Antifungal activity against Aspergillus fumigatus by resazurin-based assay in presence of caspofungin enhancer; assay type: functional
Procedure, shortened: (§2)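 Liquid assay in modified RPMI medium: RPMI-1640, Yeast Nitrogen Base, 1.8% glucose, 40 mM HEPES pH 7.1. Compound added from 0.5 mM solution before inoculum. Tested at 5 μM final in triplicate. Amphotericin B curve (0.5−4 μg·mL−1) run as control. Incubated overnight at 37 °C, then viability scored with resazurin at 0.002% final.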

Aspergillus fumigatus [2] = experiment: Antifungal activity against Aspergillus fumigatus by resazurin-based assay; assay type: functional; procedure, shortened: as §2
Staphylococcus aureus [3] = experiment: Antibacterial activity against methicillin-sensitive Staphylococcus aureus by resazurin-based assay; assay type: functional
MCF7 = experiment: Cytotoxicity against human MCF7 cells after 24 hrs by MTT assay; assay type: functional, cell-based; procedure, shortened: as §1
Escherichia coli [4] = experiment: Antibacterial activity against Escherichia coli 5746 by resazurin-based assay; assay type: functional
Procedure, shortened: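 Liquid broth assay in Luria Broth, inoculum plus compound from 0.312 mM DMSO stock. Tested at 5 μM final in triplicate within one experiment. Overnight incubation at 37 °C. Growth read by turbidity or fluorescence, with viability scored using resazurin at 0.002% final.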

A549 = experiment: Cytotoxicity against human A549 cells after 24 hrs by MTT assay; assay type: functional, cell-based; procedure, shortened: as §1
Escherichia coli [5] = experiment: Antibacterial activity against Escherichia coli 2884 by resazurin-based assay; assay type: functional
Pseudomonas aeruginosa = experiment: Antibacterial activity against Pseudomonas aeruginosa by resazurin-based assay; assay type: functional
Acinetobacter baumannii = experiment: Antibacterial activity against Acinetobacter baumannii by resazurin-based assay; assay type: functional
Staphylococcus aureus [6] = experiment: Antibacterial activity against methicillin-resistant Staphylococcus aureus by resazurin-based assay; assay type: functional
Procedure, shortened: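 MRSA was grown in Luria Broth liquid culture with diluted inoculum, compound added from a DMSO stock. Plates were incubated overnight at 37 °C and scored for visible growth by turbidity or fluorescence, with resazurin as the viability read-out. Tests were run in triplicate within one experiment.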

HepG2 = experiment: Cytotoxicity against human HepG2 cells after 24 hrs by MTT assay; assay type: functional, cell-based; procedure, shortened: as §1
[7] = Cytotoxicity against human Fa2N-4 cells assessed as growth inhibition at 5 uM after 24 hrs by MTT assay relative to control; assay type: cell-based; conditions: read-out: GI
Procedure, shortened: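 Fa2N4 healthy liver cells seeded at 3 × 10^4 cells/well. Exposed to compound at 5 μM (1 mM DMSO stock diluted 1/200) for 24 h at 37 °C, 5% CO2. Then 0.5 mg·mL−1 MTT for 3 h, formazan dissolved in DMSO, absorbance at 570 nm. Growth inhibition expressed as percent.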

[8] = Cytotoxicity against human Fa2N-4 cells after 24 hrs by MTT assay; assay type: cell-based; conditions: fa2n-4, 24 h; procedure, shortened: as §1

Structure (SMILES) | MIC80 (Staphylococcus aureus [3]) | MIC80 (Escherichia coli [4]) | MIC80 (Escherichia coli [5]) | MIC80 (Pseudomonas aeruginosa) | MIC80 (Acinetobacter baumannii) | MIC80 (Staphylococcus aureus [6]) | also measured
O=C1C[C@](O)(C(Br)Br)C(Br)=C1Br | > 32 µg/mL | 16 µg/mL (≈ 37.4 µM) | > 32 µg/mL | > 10 µg/mL | 8 µg/mL (≈ 18.7 µM) | 16 µg/mL (≈ 37.4 µM) | EC50 (Aliivibrio fischeri): 0.07 µg/mL (≈ 0.164 µM); Activity (HT-29): inactive; MIC80 (Aspergillus fumigatus [1]): > 32 µg/mL; MIC80 (Aspergillus fumigatus [2]): > 32 µg/mL; Activity (MCF7): inactive; Activity (A549): inactive; Activity (HepG2): inactive; inhibition at 24 h, 5 µM [7]: 53%
C[C@@H](O)[C@H]1C(=O)N2C(C(=O)O)=C(SCCNC=N)C[C@H]12 [IMIPENEM ANHYDROUS] |  |  |  |  |  | 8 µg/mL (≈ 26.7 µM) | 
CC1(C)S[C@@H]2[C@H](NC(=O)Cc3ccccc3)C(=O)N2[C@H]1C(=O)O [PENICILLIN G] | 0.01 µg/mL (≈ 0.0299 µM) |  |  |  |  |  | 
CO[C@H]1/C=C/O[C@@]2(C)Oc3c(C)c(O)c4c(O)c(c(/C=N/N5CCN(C)CC5)c(O)c4c3C2=O)NC(=O)/C(C)=C\C=C\[C@H](C)[C@H](O)[C@@H](C)[C@@H](O)[C@@H](C)[C@H](OC(C)=O)[C@@H]1C [RIFAMPIN] |  |  |  |  | 1 µg/mL (≈ 1.22 µM) |  | 
O=C1C(Br)=C(Br)[C@@](O)(C(Br)Br)[C@@H]1Br | > 32 µg/mL | 32 µg/mL (≈ 63.2 µM) | > 32 µg/mL | > 10 µg/mL | 16 µg/mL (≈ 31.6 µM) | 16 µg/mL (≈ 31.6 µM) | Activity [8]: Non-toxic; EC50 (Aliivibrio fischeri): 0.08 µg/mL (≈ 0.158 µM); Activity (HT-29): inactive; MIC80 (Aspergillus fumigatus [1]): > 32 µg/mL; MIC80 (Aspergillus fumigatus [2]): > 32 µg/mL; Activity (MCF7): inactive; Activity (A549): inactive; Activity (HepG2): inactive
CO[C@@H]1[C@@H](OC(N)=O)[C@@H](O)[C@H](Oc2ccc3c(O)c(NC(=O)c4ccc(O)c(CC=C(C)C)c4)c(=O)oc3c2C)OC1(C)C [NOVOBIOCIN] |  | 0.1 µg/mL (≈ 0.163 µM) | 0.3 µg/mL (≈ 0.49 µM) |  |  |  | 
O=C(O)c1cn(C2CC2)c2cc(N3CCNCC3)c(F)cc2c1=O [CIPROFLOXACIN] |  |  |  | 1.5 µg/mL (≈ 4.53 µM) |  |  | 
